Assay results collected from several papers.
Compare with care: the assays were run in different laboratories.
Target: Serine/threonine-protein kinase MAK (MAK, Homo sapiens, UniProt P20794)
Sequence (P20794 1-623, as in one of the studies): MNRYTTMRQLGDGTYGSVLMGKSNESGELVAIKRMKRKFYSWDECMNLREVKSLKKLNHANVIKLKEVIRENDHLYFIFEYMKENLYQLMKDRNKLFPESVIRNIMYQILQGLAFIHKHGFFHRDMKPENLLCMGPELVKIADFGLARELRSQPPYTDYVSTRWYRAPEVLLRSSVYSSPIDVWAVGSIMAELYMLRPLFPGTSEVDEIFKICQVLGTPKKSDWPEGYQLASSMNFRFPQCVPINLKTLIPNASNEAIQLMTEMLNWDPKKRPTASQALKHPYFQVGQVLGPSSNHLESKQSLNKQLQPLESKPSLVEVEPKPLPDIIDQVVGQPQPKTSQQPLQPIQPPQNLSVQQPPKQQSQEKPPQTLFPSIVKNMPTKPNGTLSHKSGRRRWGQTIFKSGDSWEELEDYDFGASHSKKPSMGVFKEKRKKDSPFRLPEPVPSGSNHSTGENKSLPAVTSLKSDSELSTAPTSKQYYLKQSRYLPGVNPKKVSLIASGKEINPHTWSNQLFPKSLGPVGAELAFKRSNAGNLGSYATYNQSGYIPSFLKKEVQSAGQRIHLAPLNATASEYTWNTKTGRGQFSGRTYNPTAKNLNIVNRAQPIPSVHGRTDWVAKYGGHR

SMILES | test | conditions | endpoint | value
O=C(Nc1cnn(-c2csc(C(=O)NC3COC3)c2)c1)Nc1c(F)cccc1Cl | enzyme activity, inhibitor | 5 µM | remaining activity | 97.6%
Cc1ccc(C(=O)NCc2ccsc2)cc1C#Cc1cn(C(C)C)c2ncnc(N)c12 | enzyme activity, inhibitor | 1 µM | activity vs control | 120%
CC(C)CC(=O)N1CCc2nc(-c3ccc(Br)cc3)nc(N(C)Cc3ccccc3)c2C1 | cell-free assay, competition with immobilised ligand | 0.1 µM | remaining binding | 99%
CN1CC(Oc2cnc(C#N)cc2-c2ccn3nc(NC(=O)C4CC4)cc3c2)C1 | enzyme activity, inhibitor | 1 µM | inhibition | 3%
Cc1sc(C(=O)NC2COC2)cc1-n1cc(NC(=O)Nc2c(F)cccc2Cl)cn1 | enzyme activity, inhibitor | 10 µM | remaining activity | 120%
Nc1ncnc2occ(-c3ccc(NC(=O)Nc4cc(C(F)(F)F)ccc4F)cc3)c12 | cell-free assay | 20 µM | remaining signal | 7.9%
Cc1ccc(C(=O)Nc2ccc(CN3CCN(C)CC3)c(C(F)(F)F)c2)cc1C#Cc1cnc2cccnn12 | enzyme activity | 23.5 nM | remaining activity | 93%
NS(=O)(=O)c1cc(NC(=O)C2(c3ccccc3Cl)CC2)ccc1Oc1cccc(Cl)c1 | binding, competition with immobilised ligand | 1 µM | remaining binding | 89%
